Source: ChEMBL document CHEMBL1156178, “Discovery of novel 6,6-heterocycles as transient receptor potential vanilloid (TRPV1) antagonists” (J Med Chem, 2010)
Converted amounts (≈) assume the structure as drawn.

Tests used:
[1] = Solubility in 0.1 N HCL after 4 hrs by HPLC/MS analysis; assay type: physicochemical
[2] = Tmax in rat at […], iv and 10 mg/kg, po; assay type: ADME, organism-based; conditions: in vivo
[3] = Half life in rat at […], iv and 10 mg/kg, po; assay type: ADME, organism-based; conditions: in vivo
[4] = Clearance in rat at […], iv and 10 mg/kg, po; assay type: ADME, organism-based; conditions: in vivo
[5] = Volume of distribution in rat at […], iv and 10 mg/kg, po; assay type: ADME, organism-based; conditions: in vivo
[6] = Oral bioavailability in rat at 10 mg/kg; assay type: ADME, organism-based; conditions: in vivo
[7] = Metabolic stability in rat liver microsomes assessed as compound remaining at 1 uM after 10 mins by LCMS analysis; assay type: ADME, Microsome; conditions: read-out: Activity
Procedure, shortened: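 Compound (1 μM) incubated at 37 °C with 0.5 mg/mL male pooled rat liver microsomes; NADPH added to start the reaction. Aliquots were taken at 0 and 10 min and quenched into ice-cold acetonitrile with internal standard, then centrifuged. Parent was monitored as the M+1 ion by ESI-LCMS in selected-ion mode. Percent remaining was taken as the 10 min/0 min signal ratio, corrected by internal-standard recovery.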

[8] = target: Transient receptor potential cation channel subfamily V member 1 (Homo sapiens, UniProt Q8NER1); test: Antagonist activity at human recombinant TRPV1 expressed in HEK293 cells assessed as inhibition of capsaicin-induced calcium mobilization by FLIPR assay
[9] = species: Rattus norvegicus; test: Analgesic activity against carrageenan-induced thermal hyperalgesia in rat; assay type: functional; conditions: read-out: MED

Chain of Transient receptor potential cation channel subfamily V member 1 (Q8NER1 whole entry): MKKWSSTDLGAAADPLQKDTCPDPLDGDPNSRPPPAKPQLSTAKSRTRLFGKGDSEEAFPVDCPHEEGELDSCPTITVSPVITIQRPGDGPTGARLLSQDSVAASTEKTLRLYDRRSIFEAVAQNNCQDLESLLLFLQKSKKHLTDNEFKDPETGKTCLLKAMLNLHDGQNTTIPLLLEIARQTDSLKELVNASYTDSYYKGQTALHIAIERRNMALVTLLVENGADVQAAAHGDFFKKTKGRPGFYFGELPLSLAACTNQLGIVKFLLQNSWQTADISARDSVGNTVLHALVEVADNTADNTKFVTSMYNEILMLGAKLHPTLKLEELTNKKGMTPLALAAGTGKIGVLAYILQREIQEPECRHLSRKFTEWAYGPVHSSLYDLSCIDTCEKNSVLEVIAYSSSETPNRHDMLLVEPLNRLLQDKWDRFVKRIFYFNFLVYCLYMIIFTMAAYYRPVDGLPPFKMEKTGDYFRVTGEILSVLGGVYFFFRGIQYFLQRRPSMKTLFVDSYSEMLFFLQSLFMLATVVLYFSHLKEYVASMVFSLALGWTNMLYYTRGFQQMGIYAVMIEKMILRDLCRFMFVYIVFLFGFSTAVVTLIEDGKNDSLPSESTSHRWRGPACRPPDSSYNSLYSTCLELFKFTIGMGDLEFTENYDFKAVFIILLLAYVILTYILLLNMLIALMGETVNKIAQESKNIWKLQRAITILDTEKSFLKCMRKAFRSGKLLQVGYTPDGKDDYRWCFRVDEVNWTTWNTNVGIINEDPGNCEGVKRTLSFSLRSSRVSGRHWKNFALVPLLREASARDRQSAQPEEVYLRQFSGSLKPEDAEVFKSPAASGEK

Cl.FC(F)(F)c1ccc(Nc2ncnc3cc(-c4ncccc4C(F)(F)F)ccc23)cn1
solubility at 4 h [1]: 35 µg/mL | Tmax [2]: 4.7 h | half-life [3]: 4 h | clearance [4]: 22 mL/min/kg | Vd [5]: 5.5 L/kg | bioavailability [6]: 65% | remaining at 10 min, 1 µM [7]: 100%

FC(F)(F)c1ccc(Nc2cnnc3cc(-c4ncccc4C(F)(F)F)ccc23)nc1
IC50 [8]: 29 nM

FC(F)(F)c1ccc(Nc2ccnc3nc(-c4ncccc4C(F)(F)F)cnc23)nc1
solubility at 4 h [1]: 8 µg/mL (≈ 18.3 µM) | IC50 [8]: 0.23 nM

COCc1nc(Nc2ccc(C(F)(F)F)cc2)c2ccc(-c3ncccc3C(F)(F)F)cc2n1
minimal effective dose [9]: 0.3 mg/kg
